According to ChEMBL document CHEMBL4371016, “Proline- and Arginine-Rich Peptides as Flexible Allosteric Modulators of Human Proteasome Activity” (J Med Chem, 2019):

Legend:
[1] = compound: CC(C)C[C@H](NC(=O)[C@H](Cc1ccc(O)cc1)NC(=O)[C@H](CCCNC(=N)N)NC(=O)[C@H](CCCNC(=N)N)NC(=O)[C@@H](N)CCCNC(=N)N)C(=O)N1CCC[C@H]1C(=O)N[C@@H](CCCNC(=N)N)C(=O)N[C@@H](Cc1c[nH]c2ccccc12)C(=O)NCC(N)=O; test: (§1) Non-competitive mixed-type inhibition of SDS-activated human erythrocytes 20S proteasome chymotrypsin like activity assessed as substrate Km using Suc-LLVY-AMC as substrate measured every 2 mins up to 60 mins by fluorescence assay
Method in brief: (§2)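 SDS-activated CP at 1.4 nM. Suc-LLVY-AMC varied from 20 to 200 μM at inhibitor levels of 0.05, 0.1 and 0.2 μM. Fluorescence read kinetically at 37 °C. […] Three independent replicates.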

[2] = compound: CC(C)C[C@H](NC(=O)[C@H](Cc1ccc(O)cc1)NC(=O)[C@@H]1CCCN1C(=O)[C@@H]1CCCN1C(=O)[C@H](CCCNC(=N)N)NC(=O)[C@@H]1CCCN1C(=O)[C@H](CCCNC(=N)N)NC(=O)[C@H](CCCNC(=N)N)NC(=O)[C@@H](N)CCCNC(=N)N)C(=O)N1CCC[C@H]1C(=O)N[C@@H](CCCNC(=N)N)C(=O)N[C@@H](Cc1c[nH]c2ccccc12)C(=O)NCC(=O)O; test: as §1; method in brief: as §2
[3] = compound: CC(C)C[C@H](NC(=O)[C@H](Cc1ccc(O)cc1)NC(=O)[C@H](CCCNC(=N)N)NC(=O)[C@H](CCCNC(=N)N)NC(=O)[C@@H](N)CCCNC(=N)N)C(=O)N1CCC[C@H]1C(=O)N[C@@H](CCCNC(=N)N)C(=O)N[C@@H](Cc1c[nH]c2ccccc12)C(=O)NCC(N)=O; test: (§3) Non-competitive mixed-type inhibition of SDS-activated human erythrocytes 20S proteasome chymotrypsin like activity assessed as substrate Vmax using Suc-LLVY-AMC as substrate measured every 2 mins up to 60 mins by fluorescence assay; method in brief: as §2
[4] = compound: CC(C)C[C@H](NC(=O)[C@H](Cc1ccc(O)cc1)NC(=O)[C@@H]1CCCN1C(=O)[C@@H]1CCCN1C(=O)[C@H](CCCNC(=N)N)NC(=O)[C@@H]1CCCN1C(=O)[C@H](CCCNC(=N)N)NC(=O)[C@H](CCCNC(=N)N)NC(=O)[C@@H](N)CCCNC(=N)N)C(=O)N1CCC[C@H]1C(=O)N[C@@H](CCCNC(=N)N)C(=O)N[C@@H](Cc1c[nH]c2ccccc12)C(=O)NCC(=O)O; test: as §3; method in brief: as §2

B1: Proteasome Macropain subunit MB1 (Homo sapiens), P28074 (protein)
chain: MALASVLERPLPVNQRGFFGLGGRADLLDLGPGSLSDGLSLAAPGWGVPEEPGIEMLHGTTTLAFKFRHGVIVAADSRATAGAYIASQTVKKVIEINPYLLGTMAGGAADCSFWERLLARQCRIYELRNKERISVAAASKLLANMVYQYKGMGLSMGTMICGWDKRGPGLYYVDSEGNRISGATFSVGSGSVYAYGVMDRGYSYDLEVEQAYDLARRAIYQATYRDAYSGGAVNLYHVREDGWIRVSSDNVADLHEKYSGSTP
In the case of B1, the Km [1] is reported as 14 µM, the Km [2] is reported as 17.4 µM and the Vmax [3] is reported as 13.5 s⁻¹. The Vmax [4] was 13.6 s⁻¹.
